The source made the active and inactive calls. No cut-off for these calls is given here.
What was measured:
[1] = molecular target: Serine/threonine-protein kinase pim-1 (Homo sapiens) (UniProt P11309); assay: Inhibition of human PIM1 assessed as remaining activity at 10 uM in presence of ATP by radiometric kinase assay relative to control
[2] = molecular target: Mitogen-activated protein kinase 1 (Homo sapiens) (UniProt P28482); assay: Inhibition of human ERK2 assessed as remaining activity at 10 uM in presence of ATP by radiometric kinase assay relative to control
Mitogen-activated protein kinase 1 (Homo sapiens), sequence (P28482 whole entry): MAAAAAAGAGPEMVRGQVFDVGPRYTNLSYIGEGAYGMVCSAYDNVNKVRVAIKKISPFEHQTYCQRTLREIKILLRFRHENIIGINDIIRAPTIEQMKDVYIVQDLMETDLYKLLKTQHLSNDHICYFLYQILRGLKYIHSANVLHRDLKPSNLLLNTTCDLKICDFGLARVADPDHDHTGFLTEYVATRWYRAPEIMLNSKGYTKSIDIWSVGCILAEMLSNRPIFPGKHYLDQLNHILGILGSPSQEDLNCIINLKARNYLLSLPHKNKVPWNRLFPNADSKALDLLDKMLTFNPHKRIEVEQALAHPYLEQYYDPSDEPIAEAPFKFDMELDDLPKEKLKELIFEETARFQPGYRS

[3] = molecular target: Ribosomal protein S6 kinase alpha-3 (Homo sapiens, UniProt P51812); assay: Inhibition of human RSK2 by FRET based Z-LYTE kinase assay
[4] = molecular target: T1, Ribosomal protein S6 kinase alpha-1 (Homo sapiens, UniProt Q15418); assay: Inhibition of human RSK1 by 33P radiometric kinase assay
T1 sequence (Q15418 whole entry, canonical isoform): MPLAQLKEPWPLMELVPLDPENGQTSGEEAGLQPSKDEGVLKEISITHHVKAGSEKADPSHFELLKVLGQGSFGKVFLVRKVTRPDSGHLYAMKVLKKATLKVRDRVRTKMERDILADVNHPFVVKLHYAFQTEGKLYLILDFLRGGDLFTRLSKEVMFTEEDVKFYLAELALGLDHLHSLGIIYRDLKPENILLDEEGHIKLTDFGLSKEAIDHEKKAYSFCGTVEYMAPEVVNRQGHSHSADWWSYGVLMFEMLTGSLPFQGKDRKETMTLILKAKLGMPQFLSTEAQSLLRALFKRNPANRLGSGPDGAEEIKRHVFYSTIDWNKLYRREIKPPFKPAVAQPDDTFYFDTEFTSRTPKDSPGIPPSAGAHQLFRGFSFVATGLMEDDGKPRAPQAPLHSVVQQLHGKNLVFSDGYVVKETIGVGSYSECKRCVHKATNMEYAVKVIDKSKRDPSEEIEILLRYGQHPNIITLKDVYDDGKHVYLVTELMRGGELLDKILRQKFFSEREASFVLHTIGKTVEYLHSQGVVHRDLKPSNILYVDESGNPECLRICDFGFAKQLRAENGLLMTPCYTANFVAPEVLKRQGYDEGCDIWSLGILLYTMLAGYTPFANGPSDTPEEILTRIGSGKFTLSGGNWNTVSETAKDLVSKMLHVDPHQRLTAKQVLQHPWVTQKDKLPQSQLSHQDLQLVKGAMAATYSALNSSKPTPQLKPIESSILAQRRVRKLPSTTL

[5] = molecular target: Phosphorylase b kinase gamma catalytic chain, skeletal muscle/heart isoform (Homo sapiens, UniProt Q16816); assay: Inhibition of PHKG1 (unknown origin) by FRET based Z-LYTE kinase assay
[6] = molecular target: T2, MAP/microtubule affinity-regulating kinase 3 (Homo sapiens, UniProt P27448); assay: Inhibition of human MARK3 by FRET based Z-LYTE kinase assay
[7] = molecular target: Calcium/calmodulin-dependent protein kinase kinase 2 (Homo sapiens) (UniProt Q96RR4); assay: Inhibition of human CAMKKb assessed as remaining activity at 10 uM in presence of ATP by radiometric kinase assay relative to control
Calcium/calmodulin-dependent protein kinase kinase 2 (Homo sapiens), sequence (Q96RR4 2-588 limits assumed): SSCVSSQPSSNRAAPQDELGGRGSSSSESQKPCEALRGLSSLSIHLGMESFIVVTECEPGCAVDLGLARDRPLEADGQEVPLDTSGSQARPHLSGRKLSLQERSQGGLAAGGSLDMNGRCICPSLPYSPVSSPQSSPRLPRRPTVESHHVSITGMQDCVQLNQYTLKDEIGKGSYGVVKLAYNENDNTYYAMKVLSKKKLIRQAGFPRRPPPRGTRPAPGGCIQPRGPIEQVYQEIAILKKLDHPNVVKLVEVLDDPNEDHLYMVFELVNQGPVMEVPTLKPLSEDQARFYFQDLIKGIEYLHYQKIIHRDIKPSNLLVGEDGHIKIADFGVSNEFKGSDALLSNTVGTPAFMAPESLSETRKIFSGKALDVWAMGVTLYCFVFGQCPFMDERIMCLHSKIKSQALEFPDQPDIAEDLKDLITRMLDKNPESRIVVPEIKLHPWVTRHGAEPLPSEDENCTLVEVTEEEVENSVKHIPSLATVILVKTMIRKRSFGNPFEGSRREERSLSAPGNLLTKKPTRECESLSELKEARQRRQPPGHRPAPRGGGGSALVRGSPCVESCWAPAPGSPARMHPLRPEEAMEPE

[8] = molecular target: Interleukin-1 receptor-associated kinase 1 (Homo sapiens) (UniProt P51617); assay: Inhibition of human IRAK1 assessed as remaining activity at 10 uM in presence of ATP by radiometric kinase assay relative to control
[9] = molecular target: T1, Ribosomal protein S6 kinase alpha-1; assay: Inhibition of human RSK1 at 10 uM in presence of ATP by radiometric kinase assay relative to control
[10] = system: Mus musculus; assay: In vivo inhibition of CHK1 in CRTac:Ncr-Fox1 mouse xenografted with human HT-29 cells assessed as reduction of phosphorylation of CHK1 on S317 at 50 to 100 mg/kg, po administered for 24 hrs by Western blotting analysis; assay type: functional, organism-based; settings: dose 50-100 mg/kg
In short: (§1)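 HT29 s.c. xenografts in female athymic nude mice. Single gemcitabine dose 100mg/kg i.v. on day 0, then one inhibitor dose 50 or 100mg/kg p.o. (DPTW vehicle) 24h later. Tumors taken 24h after the last dose, western blotted, and signals quantified by normalizing to GAPDH.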

[11] = system: Mus musculus; assay: In vivo inhibition of CHK1 in CRTac:Ncr-Fox1 athymic mouse xenografted with human Calu-6 cells assessed as inhibition of CHK1 phosphorylation on S296 at 150 mg/kg, po in presence of gemcitabine and carboplatin by Western blotting analysis; assay type: functional, organism-based
In short: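 Female CRTac:Ncr-Fox1(nu) athymic mice carried s.c. Calu6 xenografts. Tumors were taken 6h after the last inhibitor dose, lysed in CHAPS buffer, and immunoblotted with GAPDH as loading control.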

[12] = molecular target: Ephrin type-A receptor 4 (Homo sapiens) (UniProt P54764); assay: Inhibition of human EPH-A4 assessed as remaining activity at 10 uM in presence of ATP by radiometric kinase assay relative to control
[13] = species on record: Homo sapiens; assay: Inhibition of human AMPK assessed as remaining activity at 10 uM in presence of ATP by radiometric kinase assay relative to control
[14] = system: HT-29; assay: Induction of cell cycle arrest in human HT-29 cells assessed as accumulation of cells at G0/G1 phase at 0.5 uM incubated for 24 hrs by BrdU and PI staining based flow cytometry analysis; assay type: functional
In short: (§2)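 HT29 cells exposed for 24h, stained with bromodeoxyuridine and propidium iodide, and cell-cycle distribution measured by flow cytometry.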

[15] = molecular target: T2, MAP/microtubule affinity-regulating kinase 3; assay: Inhibition of human MARK3 at 10 uM in presence of ATP by radiometric kinase assay relative to control
[16] = Toxicity in Emu-Myc driven transgenic mouse transplant model of B-cell lymphoma assessed as reduction in weight of thymus at 150 mg/kg, po administered for 9 days; assay type: organism-based; settings: in vivo, 216 h, time 9 day
[17] = Tmax in BALB/C mouse plasma at 10 mg/kg, iv by LC/MS-MS analysis; assay type: ADME, organism-based
[18] = species on record: Homo sapiens; assay: Inhibition of human VEG-FR assessed as remaining activity at 10 uM in presence of ATP by radiometric kinase assay relative to control
[19] = system: HT-29; assay: Induction of cell cycle arrest in etoposide induced human HT-29 cells assessed as increase in accumulation of cells at S phase at 1 to 5 uM incubated for 24 hrs by BrdU and PI staining based flow cytometry analysis; assay type: functional; settings: dose 1-5 µM; in short: as §2
[20] = system: Mus musculus; assay: In vivo inhibition of CHK1 in CRTac:Ncr-Fox1 mouse xenografted with human HT-29 cells assessed as reduction of phosphorylation of CHK1 on S296 at 50 mg/kg, po administered for 24 hrs by Western blotting analysis; assay type: functional, organism-based; in short: as §1
[21] = molecular target: Serine/threonine-protein kinase PAK 6 (Homo sapiens) (UniProt Q9NQU5); assay: Inhibition of human PAK6 assessed as remaining activity at 10 uM in presence of ATP by radiometric kinase assay relative to control
[22] = molecular target: AMP-activated protein kinase (AMPK) alpha-1/beta-1/gamma-1 (Homo sapiens, UniProt P54619+Q13131+Q9Y478); assay: Inhibition of AMPK alpha1/beta1/gamma1 (unknown origin) by FRET based Z-LYTE kinase assay; assay type: protein-complex assay
AMP-activated protein kinase (AMPK) alpha-1/beta-1/gamma-1, sequence (P54619 whole entry): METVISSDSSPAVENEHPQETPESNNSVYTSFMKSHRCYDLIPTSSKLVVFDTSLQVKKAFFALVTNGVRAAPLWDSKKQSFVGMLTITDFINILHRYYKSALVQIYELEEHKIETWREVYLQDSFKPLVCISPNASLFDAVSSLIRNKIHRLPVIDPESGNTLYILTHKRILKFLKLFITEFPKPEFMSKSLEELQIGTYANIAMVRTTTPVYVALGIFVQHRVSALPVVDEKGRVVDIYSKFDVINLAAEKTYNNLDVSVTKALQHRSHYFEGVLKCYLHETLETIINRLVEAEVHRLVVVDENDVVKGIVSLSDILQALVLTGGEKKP
AMP-activated protein kinase (AMPK) alpha-1/beta-1/gamma-1, sequence (Q9Y478 whole entry): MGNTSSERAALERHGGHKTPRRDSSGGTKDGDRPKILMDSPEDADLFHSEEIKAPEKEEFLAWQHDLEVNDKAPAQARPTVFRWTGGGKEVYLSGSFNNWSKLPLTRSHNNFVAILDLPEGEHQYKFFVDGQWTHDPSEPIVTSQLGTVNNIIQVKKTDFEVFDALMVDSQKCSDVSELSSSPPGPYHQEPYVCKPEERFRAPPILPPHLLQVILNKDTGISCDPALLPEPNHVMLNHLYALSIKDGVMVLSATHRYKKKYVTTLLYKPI
AMP-activated protein kinase (AMPK) alpha-1/beta-1/gamma-1, sequence (Q13131 whole entry): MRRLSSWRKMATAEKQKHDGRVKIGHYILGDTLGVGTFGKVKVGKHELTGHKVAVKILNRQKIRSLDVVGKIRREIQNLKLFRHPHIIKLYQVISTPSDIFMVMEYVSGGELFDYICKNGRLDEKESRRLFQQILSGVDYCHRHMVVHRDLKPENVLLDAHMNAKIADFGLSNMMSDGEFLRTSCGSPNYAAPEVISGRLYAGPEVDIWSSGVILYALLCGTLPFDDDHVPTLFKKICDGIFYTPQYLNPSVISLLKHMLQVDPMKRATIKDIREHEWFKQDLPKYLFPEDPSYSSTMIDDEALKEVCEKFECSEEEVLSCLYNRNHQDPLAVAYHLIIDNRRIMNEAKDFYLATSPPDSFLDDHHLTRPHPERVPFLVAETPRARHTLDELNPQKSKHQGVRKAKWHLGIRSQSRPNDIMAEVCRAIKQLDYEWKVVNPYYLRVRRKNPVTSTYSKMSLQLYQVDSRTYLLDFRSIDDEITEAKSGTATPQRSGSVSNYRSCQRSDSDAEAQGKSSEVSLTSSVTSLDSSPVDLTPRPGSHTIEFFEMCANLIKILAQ

[23] = molecular target: Aurora kinase B (Homo sapiens) (UniProt Q96GD4); assay: Inhibition of human AuroraB assessed as remaining activity at 10 uM in presence of ATP by radiometric kinase assay relative to control
Aurora kinase B (Homo sapiens), sequence (Q96GD4 whole entry): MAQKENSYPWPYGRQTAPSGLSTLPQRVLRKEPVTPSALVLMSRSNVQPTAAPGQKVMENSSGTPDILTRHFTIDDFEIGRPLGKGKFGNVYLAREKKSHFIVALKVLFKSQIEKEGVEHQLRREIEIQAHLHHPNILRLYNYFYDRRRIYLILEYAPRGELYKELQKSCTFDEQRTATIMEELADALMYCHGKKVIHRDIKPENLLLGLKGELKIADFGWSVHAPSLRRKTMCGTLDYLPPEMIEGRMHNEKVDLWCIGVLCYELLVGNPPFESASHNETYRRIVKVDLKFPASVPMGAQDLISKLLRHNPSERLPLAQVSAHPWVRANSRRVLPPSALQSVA

[24] = molecular target: Calcium/calmodulin-dependent protein kinase type 1 (Homo sapiens) (UniProt Q14012); assay: Inhibition of human CAMK1 assessed as remaining activity at 10 uM in presence of ATP by radiometric kinase assay relative to control
Calcium/calmodulin-dependent protein kinase type 1 (Homo sapiens), sequence (Q14012 whole entry, looked up): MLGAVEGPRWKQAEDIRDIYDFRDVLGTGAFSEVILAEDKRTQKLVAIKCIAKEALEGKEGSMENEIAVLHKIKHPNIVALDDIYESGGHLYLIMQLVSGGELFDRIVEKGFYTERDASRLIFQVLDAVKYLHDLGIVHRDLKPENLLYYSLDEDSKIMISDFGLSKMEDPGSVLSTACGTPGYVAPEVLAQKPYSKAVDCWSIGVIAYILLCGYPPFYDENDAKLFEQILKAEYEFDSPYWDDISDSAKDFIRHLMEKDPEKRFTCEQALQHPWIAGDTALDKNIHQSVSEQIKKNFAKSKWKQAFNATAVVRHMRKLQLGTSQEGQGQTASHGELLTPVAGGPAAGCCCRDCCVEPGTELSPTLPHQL

[25] = molecular target: Dual specificity protein kinase CLK2 (Homo sapiens, UniProt P49760); assay: Inhibition of human CLK2 by FRET based Z-LYTE kinase assay
[26] = Cmax in BALB/C mouse spleen at 10 mg/kg, po by LC/MS-MS analysis; assay type: ADME, organism-based
In short: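 Female BALB/c mice received a single 10mg/kg bolus i.v. or p.o. Plasma (and spleen homogenate) extracted with methanol containing internal standards. Concentrations were measured by LC/MS-MS and PK parameters calculated with modelling software.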

[27] = molecular target: Serine/threonine-protein kinase TAO1 (Homo sapiens) (UniProt Q7L7X3); assay: Inhibition of human TAO1 assessed as remaining activity at 10 uM in presence of ATP by radiometric kinase assay relative to control
Serine/threonine-protein kinase TAO1 (Homo sapiens), sequence (Q7L7X3 whole entry): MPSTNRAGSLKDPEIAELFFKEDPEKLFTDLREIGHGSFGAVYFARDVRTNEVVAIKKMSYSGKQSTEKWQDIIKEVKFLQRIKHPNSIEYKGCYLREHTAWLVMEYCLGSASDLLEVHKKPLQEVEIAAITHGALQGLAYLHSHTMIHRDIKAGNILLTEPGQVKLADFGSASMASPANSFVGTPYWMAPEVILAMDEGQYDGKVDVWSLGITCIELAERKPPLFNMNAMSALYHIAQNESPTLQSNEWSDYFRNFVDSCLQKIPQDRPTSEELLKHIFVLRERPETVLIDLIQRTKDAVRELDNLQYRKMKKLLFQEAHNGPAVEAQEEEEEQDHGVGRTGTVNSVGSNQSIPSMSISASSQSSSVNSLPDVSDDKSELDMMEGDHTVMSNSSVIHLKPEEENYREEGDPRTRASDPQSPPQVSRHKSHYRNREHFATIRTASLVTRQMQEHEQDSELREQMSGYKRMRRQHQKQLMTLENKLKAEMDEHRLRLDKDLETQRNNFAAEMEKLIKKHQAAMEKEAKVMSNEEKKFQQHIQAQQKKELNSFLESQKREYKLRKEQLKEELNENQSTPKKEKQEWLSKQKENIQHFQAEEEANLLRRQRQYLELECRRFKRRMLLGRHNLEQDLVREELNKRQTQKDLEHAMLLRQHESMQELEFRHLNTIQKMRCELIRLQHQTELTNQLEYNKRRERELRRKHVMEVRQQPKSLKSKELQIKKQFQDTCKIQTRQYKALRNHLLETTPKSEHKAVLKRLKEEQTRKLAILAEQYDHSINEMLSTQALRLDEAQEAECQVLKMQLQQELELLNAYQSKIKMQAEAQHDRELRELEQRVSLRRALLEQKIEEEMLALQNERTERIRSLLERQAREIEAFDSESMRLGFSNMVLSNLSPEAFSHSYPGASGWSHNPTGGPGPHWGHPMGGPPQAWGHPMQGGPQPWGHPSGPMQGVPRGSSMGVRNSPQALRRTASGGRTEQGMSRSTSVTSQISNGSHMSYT

[28] = molecular target: Casein kinase 2 (Homo sapiens) (UniProt P67870+P68400+P19784+Q8NEV1); assay: Inhibition of human CK2 assessed as remaining activity at 10 uM in presence of ATP by radiometric kinase assay relative to control; assay type: protein assay
[29] = molecular target: cAMP-dependent protein kinase (PKA) (Homo sapiens) (UniProt P22694+P17612+P22612); assay: Inhibition of human PKA assessed as remaining activity at 10 uM in presence of ATP by radiometric kinase assay relative to control; assay type: protein assay

Serine/threonine-protein kinase pim-1 (Homo sapiens), sequence (P11309 whole entry, looked up): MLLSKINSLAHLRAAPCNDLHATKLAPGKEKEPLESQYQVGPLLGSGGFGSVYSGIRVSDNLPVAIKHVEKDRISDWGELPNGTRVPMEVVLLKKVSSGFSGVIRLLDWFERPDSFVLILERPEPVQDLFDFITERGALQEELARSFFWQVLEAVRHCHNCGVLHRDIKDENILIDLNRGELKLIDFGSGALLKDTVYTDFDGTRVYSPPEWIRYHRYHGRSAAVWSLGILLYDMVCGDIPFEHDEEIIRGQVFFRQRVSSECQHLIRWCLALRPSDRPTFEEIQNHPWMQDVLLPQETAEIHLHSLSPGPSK

Compound: N#Cc1cnc(Nc2cc(NC[C@H]3CNCCO3)c(C(F)(F)F)cn2)cn1 [SRA-737]
- Activity [1]: 56%
- Activity [2]: 98%
- IC50 [3]: 0.361 µM
- IC50 [4]: 0.362 µM
- IC50 [5]: 3.47 µM
- IC50 [6]: 0.698 µM
- Activity [7]: 73%
- Activity [8]: 38%
- inhibition [9]: 93%
- Activity [10]: inactive
- inhibition [11]: Active
- Activity [12]: 71%
- Activity [13]: 32%
- Activity [14]: Active
- inhibition [15]: 87%
- Activity [16]: Toxic
- Tmax [17]: 4.98 min
- Activity [18]: 13%
- Activity [19]: Active
- Activity [20]: Active
- Activity [21]: 77%
- IC50 [22]: 2.97 µM
- Activity [23]: 26%
- Activity [24]: 69%
- IC50 [25]: 1.37 µM
- Cmax [26]: 30.1 µM
- Activity [27]: 54%
- Activity [28]: 81%
- Activity [29]: 93%

— ChEMBL document CHEMBL5653622 (Oncotarget, 2016)
